Reference: ChEMBL document CHEMBL2093137, “WHO-TDR NTD Screening”
≈ marks a conversion by molar mass, not a printed value.

Key:
[1] = WHO-TDR: Cytotoxicity; assay type: toxicity, cell-based; conditions: human, MRC5 cells
Plasmodium falciparum K1 = assay: WHO-TDR: Malaria; assay type: functional, organism-based, Homo sapiens; conditions: Erythrocyte
Method in brief: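 Life Chemicals supplied the diverse library of 10,000 compounds, which had been filtered for drug-likeness and reactive groups. Each was screened against the K1 strain of Plasmodium falciparum at its intra-erythrocytic stage in human red blood cells, using previously published standard procedures and a reference drug as positive control. The table reports IC50 for antiplasmodial potency.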

Trypanosoma cruzi = assay: WHO-TDR: Chagas disease; assay type: functional, organism-based, Homo sapiens; conditions: MRC5
Method in brief: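 Following previously published standard procedures, with a reference drug as positive control, a whole-organism assay was run on Trypanosoma cruzi Tulahuen CL2 beta-galactosidase strain amastigotes inside MRC-5SV2 human lung fibroblast host cells. The 10,000 compounds tested formed a diverse Life Chemicals library filtered for drug-likeness and reactive groups. Results are expressed as IC50 for antiparasitic potency.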

[2] = test system: Trypanosoma brucei brucei; assay: WHO-TDR: Human African Trypanosomiasis (HAT); assay type: functional, organism-based; conditions: Squib-427
Method in brief: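 Following previously published standard procedures, with reference drugs as positive controls, a whole-organism assay was run against bloodstream-form Trypanosoma brucei, Squib 427 strain. The compounds, 10,000 in all, came from a diverse Life Chemicals library filtered for drug-likeness and reactive groups. Reported values are IC50 for antiparasitic potency.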

Leishmania infantum = assay: WHO-TDR: Leishmaniasis; assay type: functional, organism-based, Mus musculus; conditions: Macrophage
Method in brief: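 IC50 values describe antiparasitic potency in this whole-organism screen. Leishmania infantum MHOM/MA(BE)/67 amastigotes were tested inside murine peritoneal macrophages against a 10,000-compound diverse Life Chemicals library. A reference drug served as positive control.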

Schistosoma mansoni = assay: WHO-TDR: Schistosomiasis; assay type: functional; parameters: concentration or dose not given beside the values
Method in brief: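 Whole-organism screen of a 10,000-compound diverse library from Life Chemicals, filtered for drug-likeness and reactive groups, against larval and/or adult worms of Schistosoma mansoni Puerto Rican strain. The assay followed previously published standard procedures, with a reference drug as positive control. Activity is reported as percent inhibition and as IC50.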

Onchocerca lienalis = assay: (§1) WHO-TDR: Onchocerciasis; assay type: functional; parameters: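 at 12.5 µM on microfilariae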
Method in brief: (§2)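 Whole-organism screen of a 10,000-compound diverse library from Life Chemicals, filtered for drug-likeness and reactive groups, against microfilariae of Onchocerca ochengi or Onchocerca lienalis, used as animal-pathogen stand-ins for the human parasite. The assay followed previously published standard procedures, with reference drugs as positive controls. Activity is reported as percent inhibition and as IC50.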

Brugia malayi [3] = assay: (§3) WHO-TDR: Lymphatic Filariasis; assay type: functional; parameters: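 tested at 10 µM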
Method in brief: as §2, with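 “Brugia malayi microfilariae.” for “microfilariae of Onchocerca ochengi or Onchocerca lienalis, used as animal-pathogen stand-ins for the human parasite.”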

Brugia malayi [4] = assay: as §3; assay type: functional; parameters: concentration or dose not given beside the values; remark: listed apart in the source
Method in brief: as §2, with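 “Brugia malayi microfilariae.” for “microfilariae of Onchocerca ochengi or Onchocerca lienalis, used as animal-pathogen stand-ins for the human parasite.”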

Onchocerca ochengi [5] = assay: as §1; assay type: functional; parameters: concentration or dose not given beside the values; method in brief: as §2
Brugia malayi [6] = assay: as §3; assay type: functional, organism-based
Method in brief: as §2, with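 “Brugia malayi microfilariae.” for “microfilariae of Onchocerca ochengi or Onchocerca lienalis, used as animal-pathogen stand-ins for the human parasite.”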

Onchocerca ochengi [7] = assay: as §1; assay type: functional; parameters: concentration or dose not given beside the values; method in brief: as §2; remark: listed apart in the source

SMILES	IC50 [1] [mg/L]	IC50 (Plasmodium falciparum K1) [mg/L]	IC50 (Trypanosoma cruzi) [mg/L]	IC50 [2] [mg/L]	IC50 (Leishmania infantum) [mg/L]	% Inhibition (Schistosoma mansoni) [%]	% Inhibition (Onchocerca lienalis) [%]	% Inhibition (Brugia malayi [3]) [%]	% Inhibition (Brugia malayi [4]) [%]	% Inhibition (Onchocerca ochengi [5]) [%]	IC50 (Brugia malayi [6]) [µM]	% Inhibition (Onchocerca ochengi [7]) [%]
CN1CCc2c(sc(NC(=O)C3COc4ccccc4O3)c2-c2nc3ccccc3s2)C1 (stereo unspecified)	5.39 (≈ 11.6 µM)	3.38 (≈ 7.29 µM)	2.48 (≈ 5.35 µM)	0.48 (≈ 1.04 µM)	4.86 (≈ 10.5 µM)	0	0	33.33	66.67			
Cc1ccc(-n2ccnc2N2CCN(C(=O)c3ccccc3SC(F)F)CC2)cc1	13.9 (≈ 32.6 µM)	3.65 (≈ 8.53 µM)	0.531 (≈ 1.24 µM)	4.57 (≈ 10.7 µM)	> 13.9	58.3		0	0	100		
CCC(=O)c1c(NC(=O)c2ccc(C)cc2)sc2c1CCN(CC)C2	> 11.8	1.87 (≈ 5.24 µM)	0.479 (≈ 1.34 µM)	0.321 (≈ 0.9 µM)	2.32 (≈ 6.51 µM)	0	0	33.33	33.33			
CCN1CCc2c(sc(NC(=O)c3ccccc3)c2-c2nc3ccccc3s2)C1	3.75 (≈ 8.94 µM)	2.17 (≈ 5.17 µM)	0.514 (≈ 1.23 µM)	1.22 (≈ 2.91 µM)	4.43 (≈ 10.6 µM)	25	0	0	0			
CCOC(=O)c1c(NC(=O)c2sc3ccccc3c2Cl)sc2c1CCN(C)C2	3.6 (≈ 8.29 µM)	> 14.1	0.568 (≈ 1.31 µM)	1.95 (≈ 4.49 µM)	4.58 (≈ 10.5 µM)	0	0	33.33	33.33			
CC1CCc2c(sc(Nc3nc4c(F)cccc4s3)c2C(N)=O)C1 (stereo unspecified)	> 10.8	2.69 (≈ 7.46 µM)	4.66 (≈ 12.9 µM)	2.31 (≈ 6.39 µM)	3.51 (≈ 9.71 µM)	0		100	25		4.99	
COc1ccc2nc(Nc3nc(-c4ccccn4)cs3)sc2c1	0.129 (≈ 0.378 µM)	0.312 (≈ 0.915 µM)	< 0.102	< 0.102	0.323 (≈ 0.949 µM)	0		100	25		2.61	
CC(C)(C)c1ccc(-c2csc(NC(=O)c3ccc4ncsc4c3)n2)cc1	7.77 (≈ 19.7 µM)	2.77 (≈ 7.04 µM)	0.891 (≈ 2.26 µM)	3.46 (≈ 8.8 µM)	4.24 (≈ 10.8 µM)	0	33.3	50	0			
Cc1cc(C)c2sc(NC(=O)c3nc4ccccc4s3)nc2c1	> 10.2	> 10.2	> 10.2	> 10.9	> 10.2	0		100	25		2.5	
CCCC(=O)Nc1nnc(-c2ccc(C)cc2)s1	> 7.84	> 7.84	> 7.84	> 7.84	> 7.84	0	0	0	100			
CN1CCc2c(OCC(=O)N3N=C(c4cccs4)CC3c3ccc(F)cc3)cccc2C1=O (stereo unspecified)	> 13.9	7.38 (≈ 15.9 µM)	2.3 (≈ 4.96 µM)	4.45 (≈ 9.6 µM)	0.947 (≈ 2.04 µM)	0	0	90	0			
O=C(C1CC1)N1CCc2ccc(NS(=O)(=O)c3ccc4c(c3)CCCC4)cc21	1.28 (≈ 3.24 µM)	> 11.9	0.829 (≈ 2.09 µM)	3.85 (≈ 9.71 µM)	> 11.9	0		0	0	0		
Cc1cc(NC(=O)C2CCCN(S(=O)(=O)c3ccccc3)C2)on1 (stereo unspecified)	> 10.5	> 10.5	> 10.5	> 10.5	0.339 (≈ 0.97 µM)	41.7		0	0	0		
O=C(C1CCCC1)N1CCc2ccc(NS(=O)(=O)c3ccc4c(c3)OCCO4)cc21	> 12.9	> 12.9	> 12.9	> 12.9	0.416 (≈ 0.971 µM)	0		0	0	0		
CC(C)N1CCc2c(sc(NC(=O)c3sc4ccccc4c3Cl)c2C(N)=O)C1	4.25 (≈ 9.8 µM)	> 14.1	0.552 (≈ 1.27 µM)	2.02 (≈ 4.65 µM)	0.457 (≈ 1.05 µM)	0	0	33.33	0			
N#Cc1cnc2c(F)cccc2c1Nc1ccc(Br)cc1	> 11.4	> 11.4	> 11.4	> 11.4	> 11.4	0		0	0	100		
O=C(Nc1ccc(C(F)(F)F)cc1)N1CCN(Cc2nnnn2-c2ccccc2)CC1	> 12.9	> 12.9	> 12.9	6.01 (≈ 13.9 µM)	> 12.9			0	0	100		
COc1ccc(CC(=O)NCCS(=O)(=O)N2CCN(c3ncccn3)CC2)cc1OC	> 13.5	> 13.5	> 13.5	> 13.5	0.437 (≈ 0.972 µM)	33.3		0	0	0		
CC(C)N1CCc2c(sc(NC(=O)COc3ccc(Cl)cc3Cl)c2C(N)=O)C1	3.18 (≈ 7.19 µM)	3.35 (≈ 7.57 µM)	0.595 (≈ 1.35 µM)	4.6 (≈ 10.4 µM)	0.465 (≈ 1.05 µM)	0	20	33.33	0			
CN(c1ccccc1)c1nnc(-c2ccc(NC(=O)Cc3cccs3)cc2)s1	> 12.2	> 12.2	> 12.2	> 12.2	3.95 (≈ 9.71 µM)			0	25	100		
COc1cccc2c1CCN(Cc1ccc(Cl)cc1)C2=O	> 9.05	> 9.05	2.48 (≈ 8.23 µM)	> 9.05	> 9.05	0	40	100			3.54	
COc1ccc2nc(N(CCCN(C)C)C(=O)CCCSc3ccccc3)sc2c1	4.06 (≈ 9.16 µM)	3.35 (≈ 7.55 µM)	2.53 (≈ 5.71 µM)	0.455 (≈ 1.03 µM)	4.66 (≈ 10.5 µM)	0	12.34	0	0			
CCOC(=O)c1c(NC(=O)c2cccc(C(F)(F)F)c2)sc2c1CCN(C)C2	> 13.5	> 13.5	4.8 (≈ 11.6 µM)	0.341 (≈ 0.826 µM)	4.84 (≈ 11.7 µM)	0	0	33.33	0			
c1ccc2c(CCNc3[nH]cnc4ncnc3-4)c[nH]c2c1	1.91 (≈ 6.87 µM)	> 8.35	0.588 (≈ 2.11 µM)	> 8.35	> 8.35	0	13.4	0	0			
Cc1cc(F)ccc1S(=O)(=O)Nc1ccc2c(c1)CN(C(=O)c1ccco1)CC2	7.31 (≈ 17.6 µM)	6.28 (≈ 15.2 µM)	3.44 (≈ 8.3 µM)	4.03 (≈ 9.71 µM)	> 12.4	0				100		0
O=C(NCC1CC(=O)N(c2ccc(Cl)cc2)C1)NC1CCCCC1 (stereo unspecified)	> 10.5	> 10.5	> 10.5	> 10.5	> 10.5	0				0		100
Cc1c(S(=O)(=O)CCNC(=O)NC2CCCCC2)c2ccccc2n1Cc1ccc(F)cc1	> 14.1	> 14.1	> 14.1	> 14.1	> 14.1	0				100		0
Cc1[nH]c2ccccc2c1S(=O)(=O)CCNC(=O)Nc1ccc(C(F)(F)F)cc1	> 12.8	> 12.8	> 12.8	> 12.8	> 12.8	0				100		0
